For 15 compounds, MIC90 and Ratio results are on record in ChEMBL document CHEMBL4118076, “Azide-alkyne cycloaddition towards 1H-1,2,3-triazole-tethered gatifloxacin and isatin conjugates: Design, synthesis and in vitro anti-mycobacterial evaluation” (Eur J Med Chem, 2017).

Format in all cases: functional
The subject of assay [1] is Mycobacterium tuberculosis. In words: Antimycobacterial activity against multidrug resistant Mycobacterium tuberculosis after 3 to 7 days by rapid direct susceptibility test. In short, it runs like this: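 Two-fold DMSO dilutions, 0.0125 to 200 μg/mL for H37Rv and 0.062 to 128 μg/mL for the MDR strain (resistant to INH, RIF and ethambutol), mixed with suspension containing 4×10^-3 mg cells. Sealed plates incubated at 37 °C in a wet box. Growth was read visually under high magnification at 3 days and again 7 days later. MIC is the lowest concentration giving complete growth inhibition.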

Assay [2] relates to Mycobacterium tuberculosis. In words: Potency index, ratio of isoniazid MIC90 to compound MIC90 for multidrug resistant Mycobacterium tuberculosis.
Assay [3] concerns Mycobacterium tuberculosis. In words: Potency index, ratio of rifampicin MIC90 to compound MIC90 for multidrug resistant Mycobacterium tuberculosis.
Assay [4] relates to Mycobacterium tuberculosis. In words: Potency index, ratio of gatifloxacin MIC90 to compound MIC90 for multidrug resistant Mycobacterium tuberculosis.
The nature of assay [5]: Resistance index, ratio of MIC90 for multidrug resistant Mycobacterium tuberculosis to MIC90 for Mycobacterium tuberculosis H37Rv.

Values after ≈ are worked out from the molar mass of the structure shown.

Turning to `CO[C@H]1/C=C/O[C@@]2(C)Oc3c(C)c(O)c4c(O)c(c(/C=N/N5CCN(C)CC5)c(O)c4c3C2=O)NC(=O)/C(C)=C\C=C\[C@H](C)[C@H](O)[C@@H](C)[C@@H](O)[C@@H](C)[C@H](OC(C)=O)[C@@H]1C` [RIFAMPIN], the MIC90 (commonly the lowest concentration that inhibits either 90% of growth or 90% of the strains tested, depending on the study) in assay [1] worked out at 32 µg/mL (≈ 38.9 µM). In turn, `COc1c(N2CCNC(C)C2)c(F)cc2c(=O)c(C(=O)O)cn(C3CC3)c12` (centres undefined) [GATIFLOXACIN] gave an MIC90 in assay [1] of 1 µg/mL (≈ 2.66 µM). With `CO/N=C1\C(=O)N(CCn2cc(CN3CCN(c4c(F)cc5c(=O)c(C(=O)O)cn(C6CC6)c5c4OC)CC3C)nn2)c2ccc(F)cc21` (centres undefined), the Ratio result in assay [2], in assay [3] and in assay [4] was “>=4 - 512” throughout. This compound returned an MIC90 in assay [1] of 0.25 µg/mL (≈ 0.369 µM). `COc1c(N2CCN(Cc3cn(CCN4C(=O)/C(=N\O)c5cc(Cl)ccc54)nn3)C(C)C2)c(F)cc2c(=O)c(C(=O)O)cn(C3CC3)c12` (centres undefined) had an MIC90 in assay [1] of 2 µg/mL (≈ 2.95 µM).

Take `COc1c(N2CCN(Cc3cn(CCN4C(=O)C(=O)c5cc(Cl)ccc54)nn3)C(C)C2)c(F)cc2c(=O)c(C(=O)O)cn(C3CC3)c12` (centres undefined): the MIC90 in assay [1] is 0.5 µg/mL (≈ 0.753 µM). The same measure, in the same setting: with `NNC(=O)c1ccncc1` [ISONIAZID] the figure was greater than 128 µg/mL.

For the compound `CO/N=C1\C(=O)N(CCn2cc(CN3CCN(c4c(F)cc5c(=O)c(C(=O)O)cn(C6CC6)c5c4OC)CC3C)nn2)c2ccc(C)cc21` (centres undefined), the Ratio in assay [5] is less than 1. This compound also yielded an MIC90 in assay [1] of 0.5 µg/mL (≈ 0.743 µM). For `COc1c(N2CCN(Cc3cn(CCN4C(=O)C(=O)c5cc(F)ccc54)nn3)C(C)C2)c(F)cc2c(=O)c(C(=O)O)cn(C3CC3)c12` (centres undefined) the same measures were less than 1 and 0.5 µg/mL (≈ 0.772 µM).

In assay [1], `CO/N=C1\C(=O)N(CCn2cc(CN3CCN(c4c(F)cc5c(=O)c(C(=O)O)cn(C6CC6)c5c4OC)CC3C)nn2)c2ccccc21` (centres undefined) had an MIC90 of 1 µg/mL (≈ 1.52 µM).

Take `CO/N=C1\C(=O)N(CCn2cc(CN3CCN(c4c(F)cc5c(=O)c(C(=O)O)cn(C6CC6)c5c4OC)CC3C)nn2)c2ccc(Cl)cc21` (centres undefined): the Ratio entry in assay [2], in assay [3] and in assay [4] was “>=4 - 512” each time. This compound also returned an MIC90 in assay [1] of 0.25 µg/mL (≈ 0.361 µM). `COc1c(N2CCN(Cc3cn(CCN4C(=O)/C(=N\O)c5cc(F)ccc54)nn3)C(C)C2)c(F)cc2c(=O)c(C(=O)O)cn(C3CC3)c12` (centres undefined) displayed an MIC90 in assay [1] of 1 µg/mL (≈ 1.51 µM). Compound `COc1c(N2CCN(Cc3cn(CCN4C(=O)C(=O)c5ccccc54)nn3)C(C)C2)c(F)cc2c(=O)c(C(=O)O)cn(C3CC3)c12` (centres undefined) came in with an MIC90 in assay [1] of 4 µg/mL (≈ 6.35 µM). Compared with the last compound, the MIC90 is about 4-fold higher. Still for that read-out and setting: with `COc1c(N2CCN(Cc3cn(CCN4C(=O)/C(=N\O)c5ccccc54)nn3)C(C)C2)c(F)cc2c(=O)c(C(=O)O)cn(C3CC3)c12` (centres undefined) the figure was 8 µg/mL (≈ 12.4 µM). `COc1c(N2CCN(Cc3cn(CCN4C(=O)C(=O)c5cc(C)ccc54)nn3)C(C)C2)c(F)cc2c(=O)c(C(=O)O)cn(C3CC3)c12` (centres undefined): the Ratio in assay [5] is less than 1. This compound registered an MIC90 in assay [1] of 1 µg/mL (≈ 1.55 µM). `COc1c(N2CCN(Cc3cn(CCN4C(=O)/C(=N\O)c5cc(C)ccc54)nn3)C(C)C2)c(F)cc2c(=O)c(C(=O)O)cn(C3CC3)c12` (centres undefined) showed an MIC90 in assay [1] of 8 µg/mL (≈ 12.1 µM).
